Source: PubChem BioAssay (several laboratories)
Compounds with a hit are over-represented: about 1.1% of the library has one in this group of screens.
FXIa inh 1536 = human FXIa protease inhibitors, primary screen, biochemical, 1536-well | inhibition, % at 5 µM | AID 798, 2007 | purified FXIa, Boc-Glu-Ala-Arg-AMC fluorogenic substrate | 220,000 compounds, 0.14% hits;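 active = inhibition of at least 40%; inactive = inhibition below 40%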;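 also: fluorescence of freed AMC excited at 355 nm; 0% = enzyme without compound and 100% = no enzyme blank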
Hep lipid drop = inhibitors of hepatocyte lipid droplet formation, primary screen, imaging, high-throughput imaging, BODIPY stain; AML12 mouse hepatocytes, oleate lipid droplets; inhibition, % at 6.5 µM; 240,000 compounds, 0.4% hits;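 active = lipid droplet intensity inhibited by at least 50%, with more than 500 cells counted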
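Assay system: AML12 hepatocytes (mouse); Probe or stimulus: oleic acid at 100 µM to induce lipid droplet formation; Dosing: compound at 6.5 µM only; Schedule: compound with oleate, overnight; Detection: fluorescence imaging, 20x objective, two fields per well; Measure: % inhibition of lipid droplet signal.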
Thrombin inh = human alpha-thrombin inhibitors, primary screen, counter-screen for coagulation protease inhibitor project, biochemical, 1536-well, fluorogenic AMC substrate. Prothrombin (Homo sapiens), P00734. Boc-VPR-AMC fluorogenic substrate cleavage. inhibition, % at 5 µM. 220,000 compounds, 0.26% hits;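 active = inhibition at or above 40%; inactive = inhibition below 40%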;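 also: 0% = enzyme with no compound and 100% = wells without enzyme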
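System: human alpha-thrombin protein; Compound dosing: one concentration per compound, 5 µM, with 0.2% DMSO; Timing: reaction at room temperature; Technique: AMC fluorescence, 355/460 nm; Controls: enzyme without compound as high, wells lacking enzyme as low.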
hK5 inh = human KLK5 protease inhibitors, primary screen, biochemical, 1536-well; AID 873, 2007; recombinant hK5, fluorogenic AMC substrate cleavage; Kallikrein-5 (Homo sapiens), Q9Y337; inhibition, % at 5 µM; 210,000 compounds, 0.59% hits;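 active = inhibition of 40% or more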;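 also: 0% = enzyme controls without compound and 100% = no-enzyme blanks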
FXIIa inh 1536 = human FXIIa protease inhibitors, primary screen, biochemical, 1536-well | Coagulation factor XII (Homo sapiens), P00748 | purified FXIIa, Boc-QGR-AMC fluorogenic substrate, 2 h | inhibition, % at 5 µM | 220,000 compounds, 0.3% hits | AID 800, 2007; in the data active = inhibition above about 40%;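 also: 0% = enzyme with no compound and 100% = blank without enzyme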
Target sequence (P00748 20-372 limits assumed): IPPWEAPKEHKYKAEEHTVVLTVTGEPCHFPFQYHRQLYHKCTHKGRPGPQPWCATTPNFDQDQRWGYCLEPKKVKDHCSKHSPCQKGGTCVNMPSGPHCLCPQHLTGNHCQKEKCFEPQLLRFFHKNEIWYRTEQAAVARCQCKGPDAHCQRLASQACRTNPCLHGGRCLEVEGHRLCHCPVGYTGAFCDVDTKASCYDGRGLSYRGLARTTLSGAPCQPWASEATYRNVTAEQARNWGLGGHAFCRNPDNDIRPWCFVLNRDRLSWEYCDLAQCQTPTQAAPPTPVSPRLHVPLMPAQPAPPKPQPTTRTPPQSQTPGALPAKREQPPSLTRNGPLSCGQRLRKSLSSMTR
Target sequence (P00748 373-615 limits assumed): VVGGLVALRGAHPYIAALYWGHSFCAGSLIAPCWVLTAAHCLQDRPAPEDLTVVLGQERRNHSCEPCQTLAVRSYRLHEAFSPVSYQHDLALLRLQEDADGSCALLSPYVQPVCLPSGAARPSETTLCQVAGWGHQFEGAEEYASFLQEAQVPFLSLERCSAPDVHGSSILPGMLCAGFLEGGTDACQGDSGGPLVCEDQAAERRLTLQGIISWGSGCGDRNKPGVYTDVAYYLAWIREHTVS
Calb biofilm kill = clotrimazole potentiators killing C. albicans biofilm, primary screen, 4-compound mixtures | C. albicans biofilm persisters + clotrimazole, fluorescence viability; primary screen in compound mixtures of four per well | inhibition, % at 7.6 µM | 120,000 compounds, 0.02% hits | AID 1242, 2008;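 active = inhibition above 30.3% in the primary screen of four-compound pools, then above 30% when the compound was retested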;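 also: compounds exposed to preformed 24 h biofilms for 48 h; 0% = untreated biofilm control and 100% = clotrimazole plus chlorhexidine kill blank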
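Test system: C. albicans CAF4-2 wild-type biofilms; buffer or medium: RPMI/MOPS medium, pH 7.0; schedule: 24 h biofilm formation, then 48 h compound exposure, 37 °C; detection: Alamar Blue fluorescence; measure: percent inhibition of biofilm viability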
An asterisk follows results filed as active; / = no result given.

SMILES	FXIa inh 1536	Hep lipid drop	Thrombin inh	hK5 inh	FXIIa inh 1536	Calb biofilm kill
O=C1OCC2OC(O)C(O)C(O)C2OC(=O)c2cc(O)c(O)c(O)c2-c2c(O)c(O)c3oc(=O)c4c(c(O)c(O)c5oc(=O)c2c3c54)-c2c1cc(O)c(O)c2O (stereo not drawn)	59*	3	-4	23	-3	9
C=CCOC(=O)C1=C(C)NC(=O)NC1c1ccc2c(c1)OCO2 (stereo not drawn)	/	-5	/	/	/	/
Cc1cc2cc(CN(Cc3ccc4c(c3)OCO4)C(=O)c3ccco3)c(=O)[nH]c2cc1C	2	/	15	54*	9	/
Cc1c(-n2cc(C(=O)c3ccccc3O)cc(C#N)c2=O)c(=O)n(-c2ccccc2)n1C	18	1	16	65*	26	/
C[C@]12CCC(=O)C=C1CC[C@@H]1[C@@H]2[C@@H](O)C[C@@]2(C)[C@H]1CC[C@]2(O)C(=O)COC(=O)CCC(=O)O	4	1	0	-8	8	10
CCOCCCNC(=O)C1CCN(C(=O)Nc2ccc(C)cc2)CC1	3	/	5	2	7	/
O=C1CC(O)(C(F)F)Oc2ccc3ccccc3c21 (stereo not drawn)	-5	/	3	-1	16	/
COC(=O)c1cc(N2C(=O)C3C(C2=O)C2(C)C=CC3(C)O2)ccc1Cl (stereo not drawn)	5	13	104*	44*	6	/
C=C(C)C(=O)Nc1cccc(C2=NOC3(C2)C[C@H](C(N)=O)N(C(=O)CC#N)C3)c1 (stereo partly drawn)	-3	/	-8	-2	0	8
CCCSCCCNC(=O)CC1Oc2ccccc2NC1=O (stereo not drawn)	-1	/	-7	-19	9	/
COc1ccc(S(=O)(=O)N2CCN(C)CC2)cc1NC(=O)c1ccccc1F	/	2	/	/	/	/
CC(C)N(C(=S)NC1CCCCC1)c1ccccc1	-1	2	-3	4	9	7
COc1ccc(CCN(C)C(=O)CNC(=O)Cc2cccc3ccccc23)cc1OC	/	13	/	/	/	/
CCCC1=NCCn2cccc21	0	/	-3	13	11	/
Cc1ccc(C(=O)N/C(=C/c2ccc(-c3cccc([N+](=O)[O-])c3)o2)C(=O)NC(C)(C)C)cc1	33	4	-7	-13	43*	18
COc1ccc(CCNC(=O)CCOc2ccc(C)cc2)cc1OC	/	7	/	/	/	/
CC(/C=N/NC(=O)c1nnn(-c2nonc2N)c1C(C)C)=C\c1ccco1	/	-3	/	/	/	/
C=CCn1c(SCC(=O)Nc2nc(C)cs2)nnc1C(NC(=O)c1ccccc1)C(C)C (stereo not drawn)	4	-15	18	51*	15	9
O=C(Nc1ccc2c(c1)oc1ccccc12)N1CCOCC1	42*	/	3	-13	13	/
COc1ccc(NS(=O)(=O)c2cccc(C(=O)OCC(=O)Nc3cc(C)on3)c2)cc1	-7	/	-2	-22	7	/
CCn1ncc(C2=NOC(C(=O)NCc3ccccc3)C2)c1C (stereo not drawn)	2	-96	18	45*	16	/
N#Cc1c2c(c(Nc3ccc(O)cc3)n3c1nc1ccccc13)CCC2	0	-23	35	44*	12	16
CC(=O)NN1C(=O)/C(=C\c2ccccc2)SC1=S	-3	/	3	89*	-1	/
Cc1occc1C(=O)N/N=C/c1ccc(-c2ccccc2)cc1	/	-8	/	/	/	/
Cc1ccc(OCc2nnc(SCC(=O)c3ccccc3)n2Cc2ccco2)cc1	9	/	0	5	12	/
SMILES	FXIa inh 1536	Hep lipid drop	Thrombin inh	hK5 inh	FXIIa inh 1536	Calb biofilm kill
CC(C)(C)c1ccc(S(=O)(=O)Nc2ccc(Cc3ccncc3)cc2)cc1	2	67*	-14	-13	4	9
CCC(CO)NC1=C([N+](=O)[O-])C(=O)CC(C)(C)C1 (stereo not drawn)	18	10	15	50*	18	4
Cc1ccc(/C=N/NC(=O)c2cccc(NC(=O)c3ccccc3Cl)c2)o1	/	-2	/	/	/	/
O=S(=O)(Nc1ncccn1)c1ccc(NC(=S)Nc2cccc(Cl)c2)cc1	8	-14	4	-6	6	6
CCOC(=O)C1(Cc2cccc(F)c2)CCN(C(=O)Cn2cnnn2)CC1	19	-2	20	26	45*	27
Oc1ccc(C2Nc3cccc4cccc(c34)N2)c(O)c1	11	/	67*	57*	14	/
O=C(COc1ccccc1)Nc1ccc(Cl)cn1	-2	25	-6	-4	5	8
CCCCn1c(SCC(=O)N(C)C2CCS(=O)(=O)C2)nc2cc(S(N)(=O)=O)ccc21 (stereo not drawn)	3	34	2	4	10	5
NNC(=O)c1ccc(CSc2nc3ccccc3s2)cc1	31	-16	14	27	49*	11
CCOc1ccc(Br)cc1-c1noc(-c2cccs2)n1	-5	-1	7	48*	11	/
O=C(CCCn1c(=S)[nH]c2cc3c(cc2c1=O)OCO3)N1CCN(c2ccccc2)CC1	15	/	26	130*	20	/
CCOC(=O)C1CCCN(C/C=C/c2ccccc2)C1 (stereo not drawn)	/	-2	/	/	/	/
CN(c1ccccc1)S(=O)(=O)c1ccc(NC(=S)NC(=O)c2ccccc2)cc1	4	-14	-4	-12	95*	/
Cc1nnc(NC(=O)CSc2nc3ccccc3o2)s1	-8	-6	-3	0	2	11
CC(C)(C)NC(=O)NC(=O)CSc1nnc(-c2ccccc2F)n1N	1	7	-2	-7	11	/
COC(=O)c1cccc(NC(=O)CSc2nnc(C)o2)c1	/	0	/	/	/	/
CCNC(=O)C1CCCN1S(=O)(=O)c1ccc(OC)cc1 (stereo not drawn)	-11	0	-6	-2	-9	/
Nn1c(Cc2cccc3ccccc23)nnc1SCCOc1ccc(Br)cc1	2	0	-7	19	6	7
Cc1cccc(N2CCN(C3=NC(=O)C(=C4CCCCC4)S3)CC2)c1	-5	/	1	120*	-3	/
Cc1cc(C)c2c3c(sc2n1)C(=O)N(c1ccccc1)CC(=O)N3	-8	-3	-1	17	6	14
CCCCn1nc(CC(=O)O)c2ccccc2c1=O	-10	/	-4	2	-3	/
Cc1ccc2c(c1)N(C(=O)CCC(=O)NC1CCC(C)CC1)CCO2 (stereo not drawn)	/	-1	/	/	/	/
